Source: publication PMC8453095 (Journal of molecular biology, 2021)

Experiments:
[1] = biological target: T1, full-length DnaG (Bacillus subtilis, UniProt P05096); assay type: biochemical
T1 sequence (P05096 1-603): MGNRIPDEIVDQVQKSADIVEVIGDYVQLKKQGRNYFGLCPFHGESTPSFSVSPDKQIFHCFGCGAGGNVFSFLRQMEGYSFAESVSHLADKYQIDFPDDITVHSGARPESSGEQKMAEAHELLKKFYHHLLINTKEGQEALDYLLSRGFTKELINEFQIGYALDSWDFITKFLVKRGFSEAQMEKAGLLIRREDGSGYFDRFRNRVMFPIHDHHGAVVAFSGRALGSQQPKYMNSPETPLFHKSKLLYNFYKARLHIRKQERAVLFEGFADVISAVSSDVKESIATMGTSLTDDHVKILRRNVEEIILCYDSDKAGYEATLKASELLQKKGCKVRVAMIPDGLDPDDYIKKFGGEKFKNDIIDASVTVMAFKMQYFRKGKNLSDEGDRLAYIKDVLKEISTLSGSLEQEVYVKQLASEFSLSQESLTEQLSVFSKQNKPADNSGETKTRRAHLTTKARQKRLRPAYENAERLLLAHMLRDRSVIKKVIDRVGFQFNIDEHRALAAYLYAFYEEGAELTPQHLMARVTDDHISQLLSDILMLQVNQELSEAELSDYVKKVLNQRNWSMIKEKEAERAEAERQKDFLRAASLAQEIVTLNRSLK
Procedure, shortened: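 Full-length His-tagged DnaG, Ni-affinity purified, at 100 nM was added last to 500 nM ssDNA template with 0.4 mM ATP, CTP, UTP and GTP at 0, 12.5, 25, 50, 100, 200 or 400 μM, preincubated ± inhibitor. Buffer: 50 mM Tris pH 7.5 with Mg2+, Mn2+, Ca2+ and 10 mM DTT. Incubated 37°C, 30 min; heteroduplex dye fluorescence read at four time points. V0 per enzyme; Ki fitted to competitive/uncompetitive/noncompetitive/mixed models; n≥3.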

[2] = biological target: DnaG(ZBD+RPD) (Bacillus subtilis, UniProt P05096); assay type: biochemical
Procedure, shortened: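 His-tagged DnaGΔ440-603 (ZBD+RPD), expressed in BL21(DE3) cells and Ni-affinity purified, used at 200 nM. Template (500 nM ssDNA) and NTPs (0.4 mM ATP, CTP, UTP; GTP 0–400 μM) briefly preincubated ± inhibitor before enzyme. Buffer: 50 mM Tris pH 7.5, 10 mM Mg acetate, 5 mM MnCl2, 5 mM CaCl2. Ran at 37°C. Dye read at 5, 10, 20 and 30 min (ex 485/em 528 nm). V0 was normalised to enzyme, and Ki came from inhibition-model fits; n≥3.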

SMILES | Ki [1] [µM] | Ki [2] [µM]
Nc1nc2c(ncn2[C@@H]2O[C@H](COP(=O)(O)OP(=O)(O)O)[C@@H](OP(=O)(O)OP(=O)(O)O)[C@H]2O)c(=O)[nH]1 [ppGpp] | 777 ± 110 | –
Nc1nc2c(ncn2[C@@H]2O[C@H](COP(=O)(O)OP(=O)(O)OP(=O)(O)O)[C@@H](OP(=O)(O)OP(=O)(O)O)[C@H]2O)c(=O)[nH]1 [pppGpp] | 163 ± 37 | 115 ± 17.8
